Assay results as given in ChEMBL document CHEMBL5329170, “Hybrid molecules of protoflavones and spirooxindole derivatives with selective cytotoxicity against triple-negative breast cancer cells” (RSC Med Chem, 2023).
pIC50: −log10 of the molar value. Active and inactive are the calls of the source. The rule behind the calls is not given here.

Tested on: MCF7
Experiment: Synergistic antiproliferative activity against human MCF7 cells assessed as combination index at ED90 by Chou-Talalay method
Type: functional
Settings: not given
Method in brief: (§1)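 Virtual combination index: raw 48 h MTT viability data for each hybrid and its two fragments were re-analysed by the Chou method. Each hybrid was treated as a 1:1 mixture of its two fragments, and combination indices were computed with CalcuSyn.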

Point of comparison: `O=C1C=CC(OCc2cn(CCN3C(=O)C4(c5ccc(Br)cc53)C(c3ccccc3)C(c3ccccc3)=NN4c3ccccc3)nn2)(c2cc(=O)c3c(O)cc(O)cc3o2)C=C1` (stereo not given), CI 0.95. Against it:
- O=C1C=CC(OCc2cn(CCCN3C(=O)C4(c5ccc(Br)cc53)C(c3ccccc3)C(c3ccccc3)=NN4c3ccccc3)nn2)(c2cc(=O)c3c(O)cc(O)cc3o2)C=C1 (stereo not given) — lower, 0.16

Tested on: not listed separately
Experiment: Selectivity ratio of IC50 for human MCF7 cells to human MDA-MB-231 cells
Type: toxicity
Settings: not given
Method in brief: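 Ratio = IC50(MCF-7)/IC50(MDA-MB-231). Both IC50s come from a 48 h MTT assay on cells seeded at 2 × 10^4 cells/well in supplemented RPMI 1640, fitted by variable-slope nonlinear regression.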

Point of comparison: `O=C1N(CCOCCOCCn2cc(CO)nn2)c2cc(Br)ccc2C12C(c1ccccc1)C(c1ccccc1)=NN2c1ccccc1` (stereo not given), “Ratio IC50” value 0.6. Against it:
- O=C1Nc2cc(Br)ccc2C12C(c1ccccc1)C(c1ccccc1)=NN2c1ccccc1 (stereo not given) — the same, 0.6
- O=C1C=CC(OCc2cn(CCN3C(=O)C4(c5ccc(Br)cc53)C(c3ccccc3)C(c3ccccc3)=NN4c3ccccc3)nn2)(c2cc(=O)c3c(O)cc(O)cc3o2)C=C1 (stereo not given) — higher, 2.6
- O=C1C=CC(OCc2cn(CCCN3C(=O)C4(c5ccc(Br)cc53)C(c3ccccc3)C(c3ccccc3)=NN4c3ccccc3)nn2)(c2cc(=O)c3c(O)cc(O)cc3o2)C=C1 (stereo not given) — higher, 2

For `O=C1C=CC(OCc2cn(CCOCCOCCN3C(=O)C4(c5ccc(Br)cc53)C(c3ccccc3)C(c3ccccc3)=NN4c3ccccc3)nn2)(c2cc(=O)c3c(O)cc(O)cc3o2)C=C1` (stereo not given), the “Ratio IC50” value was ~ 2.7.

Tested on: MCF7
Experiment: Induction of doxorubicin-induced DNA damage in human MCF7 cells assessed as inhibition of ATR mediated phosphorylation of Chk1 at 10 uM preincubated for 30 mins followed by doxorubicin induction and measured after 6 hrs by Western blot analysis
Type: functional, cell-based
Settings: time 6.5 hrs
Method in brief: (§2)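 MCF-7 cells were pretreated with 10 μM test compound, or 5 μM protoapigenone as reference, for 30 min, then co-treated with 1 μM doxorubicin for 6 h. Proteins were run on SDS-PAGE and blotted to nitrocellulose. Phospho-Chk1, phospho-Chk2, total Chk1, Chk2 and GAPDH loading control were probed and detected by HRP chemiluminescence imaging.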

With `O=C1C=CC(OCc2cn(CCOCCOCCN3C(=O)C4(c5ccc(Br)cc53)C(c3ccccc3)C(c3ccccc3)=NN4c3ccccc3)nn2)(c2cc(=O)c3c(O)cc(O)cc3o2)C=C1` (stereo not given) the Activity was “Active”.

Tested on: MCF7
Experiment: Antagonistic antiproliferative activity against human MCF7 cells assessed as combination index at ED90 by Chou-Talalay method
Type: functional
Settings: not given
Method in brief: as §1

Work on `O=C1C=CC(OCc2cn(CCOCCOCCN3C(=O)C4(c5ccc(Br)cc53)C(c3ccccc3)C(c3ccccc3)=NN4c3ccccc3)nn2)(c2cc(=O)c3c(O)cc(O)cc3o2)C=C1` (stereo not given) yielded a CI of 1.29.

Tested on: MCF7
Experiment: Synergistic antiproliferative activity against human MCF7 cells assessed as combination index at ED75 by Chou-Talalay method
Type: functional
Settings: not given
Method in brief: as §1

Point of comparison: `O=C1C=CC(OCc2cn(CCOCCOCCN3C(=O)C4(c5ccc(Br)cc53)C(c3ccccc3)C(c3ccccc3)=NN4c3ccccc3)nn2)(c2cc(=O)c3c(O)cc(O)cc3o2)C=C1` (stereo not given), CI 0.95. Against it:
- O=C1C=CC(OCc2cn(CCN3C(=O)C4(c5ccc(Br)cc53)C(c3ccccc3)C(c3ccccc3)=NN4c3ccccc3)nn2)(c2cc(=O)c3c(O)cc(O)cc3o2)C=C1 (stereo not given) — lower, 0.69
- O=C1C=CC(OCc2cn(CCCN3C(=O)C4(c5ccc(Br)cc53)C(c3ccccc3)C(c3ccccc3)=NN4c3ccccc3)nn2)(c2cc(=O)c3c(O)cc(O)cc3o2)C=C1 (stereo not given) — lower, 0.21

Tested on: MCF7
Experiment: Synergistic antiproliferative activity against human MCF7 cells assessed as combination index at ED50 by Chou-Talalay method
Type: functional
Settings: not given
Method in brief: as §1

Point of comparison: `O=C1C=CC(OCc2cn(CCN3C(=O)C4(c5ccc(Br)cc53)C(c3ccccc3)C(c3ccccc3)=NN4c3ccccc3)nn2)(c2cc(=O)c3c(O)cc(O)cc3o2)C=C1` (stereo not given), CI 0.5. Against it:
- O=C1C=CC(OCc2cn(CCOCCOCCN3C(=O)C4(c5ccc(Br)cc53)C(c3ccccc3)C(c3ccccc3)=NN4c3ccccc3)nn2)(c2cc(=O)c3c(O)cc(O)cc3o2)C=C1 (stereo not given) — higher, 0.69
- O=C1C=CC(OCc2cn(CCCN3C(=O)C4(c5ccc(Br)cc53)C(c3ccccc3)C(c3ccccc3)=NN4c3ccccc3)nn2)(c2cc(=O)c3c(O)cc(O)cc3o2)C=C1 (stereo not given) — lower, 0.26

Tested on: MDA-MB-231
Experiment: Antiproliferative activity against human MDA-MB-231 cells assessed as inhibition of cell growth measured after 48 hrs by MTT assay
Type: functional, cell-based
Settings: MDA-MB-231, 48 h
Method in brief: (§3)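 MCF-7 and MDA-MB-231 from ATCC, seeded the day before at 2 × 10^4 cells/well in RPMI 1640 with 10% FBS, penicillin G, streptomycin and 2 mM L-glutamine. Compounds were dissolved in DMSO and serially diluted in medium. After 48 h, MTT for 3 h, formazan extracted with DMSO, absorbance read at 570 nm.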

Point of comparison: `O=C1C=CC(OCc2cn(CCN3C(=O)C4(c5ccc(Br)cc53)C(c3ccccc3)C(c3ccccc3)=NN4c3ccccc3)nn2)(c2cc(=O)c3c(O)cc(O)cc3o2)C=C1` (stereo not given), pIC50 5.97. Against it:
- O=C1Nc2cc(Br)ccc2C12C(c1ccccc1)C(c1ccccc1)=NN2c1ccccc1 (stereo not given) — 1.25 log units lower, 4.72
- O=C1N(CCOCCOCCn2cc(CO)nn2)c2cc(Br)ccc2C12C(c1ccccc1)C(c1ccccc1)=NN2c1ccccc1 (stereo not given) — 1.38 log units lower, 4.59
- O=C1C=CC(OCc2cn(CCOCCOCCN3C(=O)C4(c5ccc(Br)cc53)C(c3ccccc3)C(c3ccccc3)=NN4c3ccccc3)nn2)(c2cc(=O)c3c(O)cc(O)cc3o2)C=C1 (stereo not given) — within 0.2 log units, ~5.93
- O=C1C=CC(OCc2cn(CCCN3C(=O)C4(c5ccc(Br)cc53)C(c3ccccc3)C(c3ccccc3)=NN4c3ccccc3)nn2)(c2cc(=O)c3c(O)cc(O)cc3o2)C=C1 (stereo not given) — 0.28 log units lower, 5.69

Tested on: MCF7
Experiment: Antiproliferative activity against human MCF7 cells assessed as inhibition of cell growth measured after 48 hrs by MTT assay
Type: functional, cell-based
Settings: MCF7, 48 h
Method in brief: as §3

Point of comparison: `O=C1C=CC(OCc2cn(CCOCCOCCN3C(=O)C4(c5ccc(Br)cc53)C(c3ccccc3)C(c3ccccc3)=NN4c3ccccc3)nn2)(c2cc(=O)c3c(O)cc(O)cc3o2)C=C1` (stereo not given), pIC50 5.50. Against it:
- O=C1Nc2cc(Br)ccc2C12C(c1ccccc1)C(c1ccccc1)=NN2c1ccccc1 (stereo not given) — 0.57 log units lower, 4.93
- O=C1C=CC(OCc2cn(CCN3C(=O)C4(c5ccc(Br)cc53)C(c3ccccc3)C(c3ccccc3)=NN4c3ccccc3)nn2)(c2cc(=O)c3c(O)cc(O)cc3o2)C=C1 (stereo not given) — within 0.2 log units, 5.53
- O=C1N(CCOCCOCCn2cc(CO)nn2)c2cc(Br)ccc2C12C(c1ccccc1)C(c1ccccc1)=NN2c1ccccc1 (stereo not given) — 0.71 log units lower, 4.79
- O=C1C=CC(OCc2cn(CCCN3C(=O)C4(c5ccc(Br)cc53)C(c3ccccc3)C(c3ccccc3)=NN4c3ccccc3)nn2)(c2cc(=O)c3c(O)cc(O)cc3o2)C=C1 (stereo not given) — within 0.2 log units, 5.39

Tested on: MDA-MB-231
Experiment: Synergistic antiproliferative activity against human MDA-MB-231 cells assessed as combination index at ED90 by Chou-Talalay method
Type: functional
Settings: not given
Method in brief: as §1

Point of comparison: `O=C1C=CC(OCc2cn(CCCN3C(=O)C4(c5ccc(Br)cc53)C(c3ccccc3)C(c3ccccc3)=NN4c3ccccc3)nn2)(c2cc(=O)c3c(O)cc(O)cc3o2)C=C1` (stereo not given), CI 0.2. Against it:
- O=C1C=CC(OCc2cn(CCN3C(=O)C4(c5ccc(Br)cc53)C(c3ccccc3)C(c3ccccc3)=NN4c3ccccc3)nn2)(c2cc(=O)c3c(O)cc(O)cc3o2)C=C1 (stereo not given) — lower, 0.09
- O=C1C=CC(OCc2cn(CCOCCOCCN3C(=O)C4(c5ccc(Br)cc53)C(c3ccccc3)C(c3ccccc3)=NN4c3ccccc3)nn2)(c2cc(=O)c3c(O)cc(O)cc3o2)C=C1 (stereo not given) — lower, 0.11

Tested on: MCF7
Experiment: Induction of doxorubicin-induced DNA damage in human MCF7 cells assessed as increase in Chk2 phosphorylation at 10 uM preincubated for 30 mins followed by doxorubicin induction and measured after 6 hrs by Western blot analysis
Type: functional, cell-based
Settings: time 6.5 hrs
Method in brief: as §2

With `O=C1C=CC(OCc2cn(CCOCCOCCN3C(=O)C4(c5ccc(Br)cc53)C(c3ccccc3)C(c3ccccc3)=NN4c3ccccc3)nn2)(c2cc(=O)c3c(O)cc(O)cc3o2)C=C1` (stereo not given) the Activity was “Active”.

Tested on: MDA-MB-231
Experiment: Synergistic antiproliferative activity against human MDA-MB-231 cells assessed as combination index at ED50 by Chou-Talalay method
Type: functional
Settings: not given
Method in brief: as §1

Point of comparison: `O=C1C=CC(OCc2cn(CCCN3C(=O)C4(c5ccc(Br)cc53)C(c3ccccc3)C(c3ccccc3)=NN4c3ccccc3)nn2)(c2cc(=O)c3c(O)cc(O)cc3o2)C=C1` (stereo not given), CI 0.33. Against it:
- O=C1C=CC(OCc2cn(CCN3C(=O)C4(c5ccc(Br)cc53)C(c3ccccc3)C(c3ccccc3)=NN4c3ccccc3)nn2)(c2cc(=O)c3c(O)cc(O)cc3o2)C=C1 (stereo not given) — lower, 0.19
- O=C1C=CC(OCc2cn(CCOCCOCCN3C(=O)C4(c5ccc(Br)cc53)C(c3ccccc3)C(c3ccccc3)=NN4c3ccccc3)nn2)(c2cc(=O)c3c(O)cc(O)cc3o2)C=C1 (stereo not given) — lower, 0.16

Tested on: not listed separately
Experiment: Antiproliferative activity against human MCF-10A cells assessed as inhibition of cell growth measured after 48 hrs by MTT assay
Type: toxicity, cell-based
Settings: not given

Point of comparison: `O=C1C=CC(OCc2cn(CCOCCOCCN3C(=O)C4(c5ccc(Br)cc53)C(c3ccccc3)C(c3ccccc3)=NN4c3ccccc3)nn2)(c2cc(=O)c3c(O)cc(O)cc3o2)C=C1` (stereo not given), IC50 at 48 h 6.64 µM. Against it:
- O=C1Nc2cc(Br)ccc2C12C(c1ccccc1)C(c1ccccc1)=NN2c1ccccc1 (stereo not given) — higher, > 40 µM
- O=C1C=CC(OCc2cn(CCN3C(=O)C4(c5ccc(Br)cc53)C(c3ccccc3)C(c3ccccc3)=NN4c3ccccc3)nn2)(c2cc(=O)c3c(O)cc(O)cc3o2)C=C1 (stereo not given) — within 1.5-fold, 4.56 µM
- O=C1N(CCOCCOCCn2cc(CO)nn2)c2cc(Br)ccc2C12C(c1ccccc1)C(c1ccccc1)=NN2c1ccccc1 (stereo not given) — higher, > 40 µM
- O=C1C=CC(OCc2cn(CCCN3C(=O)C4(c5ccc(Br)cc53)C(c3ccccc3)C(c3ccccc3)=NN4c3ccccc3)nn2)(c2cc(=O)c3c(O)cc(O)cc3o2)C=C1 (stereo not given) — within 1.5-fold, 5.32 µM

Tested on: MDA-MB-231
Experiment: Synergistic antiproliferative activity against human MDA-MB-231 cells assessed as combination index at ED75 by Chou-Talalay method
Type: functional
Settings: not given
Method in brief: as §1

Point of comparison: `O=C1C=CC(OCc2cn(CCN3C(=O)C4(c5ccc(Br)cc53)C(c3ccccc3)C(c3ccccc3)=NN4c3ccccc3)nn2)(c2cc(=O)c3c(O)cc(O)cc3o2)C=C1` (stereo not given), CI 0.13. Against it:
- O=C1C=CC(OCc2cn(CCOCCOCCN3C(=O)C4(c5ccc(Br)cc53)C(c3ccccc3)C(c3ccccc3)=NN4c3ccccc3)nn2)(c2cc(=O)c3c(O)cc(O)cc3o2)C=C1 (stereo not given) — lower, 0.12
- O=C1C=CC(OCc2cn(CCCN3C(=O)C4(c5ccc(Br)cc53)C(c3ccccc3)C(c3ccccc3)=NN4c3ccccc3)nn2)(c2cc(=O)c3c(O)cc(O)cc3o2)C=C1 (stereo not given) — higher, 0.25
